Source: ChEMBL document CHEMBL4725355, “Design, Synthesis, and Preclinical Evaluation of 3-Methyl-6-(5-thiophenyl)-1,3-dihydro-imidazo[4,5-b]pyridin-2-ones as Selective GluN2B Negative Allosteric Modulators for the Treatment of Mood Disorders” (J Med Chem, 2020)
≈ marks a conversion by molar mass, not a printed value.

Assays:
[1] = Negative allosteric modulation of human GluN1a/GluN2C receptor expressed in CHO cells assessed as inhibition of glutamate and glycine-induced calcium flux preincubated for 5 mins followed by glutamate and glycine addition and measured after 5 mins by calcium 5 dye based FLIPR assay; assay type: cell-based
Outline: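 Tet-On CHO T-Rex cells expressing hGluN1a with GluN2A, 2B, 2C or 2D, plated at 20,000 cells/well and induced 24 h before the assay in the presence of ketamine. Cells loaded 1 h at room temperature with Calcium 5 dye, pH 7.4 HEPES buffer. Compound added 5 min, then glutamate (~EC80) plus 10 µM glycine for 5 min; FLIPR fluorescence normalized to control wells. Three independent runs in duplicate (two for some).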

[2] = Cmax in Sprague-Dawley rat at 0.5 mg/kg, iv or 2.5 mg/kg, po using 1:1 PEG-400/water formulation by LC-MS/MS analysis; assay type: ADME, organism-based; parameters: dose 2.5 mg/kg; settings: in vivo
Outline: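 Rat IV/PO PK at 0.5 mg/kg IV and 2.5 mg/kg PO, dosed in 1:1 PEG400/water, n=3.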

[3] = Ex vivo receptor occupancy at GluN2B in Sprague-Dawley rat assessed as 3-[3H] 1-(azetidin-1-yl)-2-[6-(4-fluoro-3-methyl-phenyl)pyrrolo[3,2-b]pyridin-1-yl]-ethanone labelling at 3 mg/kg, po measured after 0.5 hrs by autoradiography; assay type: functional
Outline: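 Rats dosed orally at 3 mg/kg in 20% HP-β-CD; brains taken at 0.5, 2 and 6 h. Ex vivo autoradiography of brain slices with the ³H pyrrolo[3,2-b]pyridine GluN2B tracer. Labelling expressed relative to matching brain areas of vehicle-treated animals; n=2, ± SEM.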

[4] = Ex vivo receptor occupancy at GluN2B in po dosed Sprague-Dawley rat assessed as 3-[3H] 1-(azetidin-1-yl)-2-[6-(4-fluoro-3-methyl-phenyl)pyrrolo[3,2-b]pyridin-1-yl]-ethanone labelling measured after 60 mins by autoradiography; assay type: functional, organism-based
Outline: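 Oral dosing at 8 dose levels in 20% HP-β-CD; 3 rats per group. GluN2B occupancy in hippocampus measured 60 min post dose by ex vivo radiotracer autoradiography and calculated versus naïve controls, mean ± SEM. Plasma concentrations paired with occupancy to derive EC50 and dose ED50.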

Cytochrome P450 2C8 = biological target: T1, Cytochrome P450 2C8 (Homo sapiens, UniProt P10632); experiment: Inhibition of CYP2C8 in human liver microsomes using amodiaquine as substrate measured after 15 mins by LC-MS/MS analysis; assay type: ADME
T1 sequence (P10632 whole entry): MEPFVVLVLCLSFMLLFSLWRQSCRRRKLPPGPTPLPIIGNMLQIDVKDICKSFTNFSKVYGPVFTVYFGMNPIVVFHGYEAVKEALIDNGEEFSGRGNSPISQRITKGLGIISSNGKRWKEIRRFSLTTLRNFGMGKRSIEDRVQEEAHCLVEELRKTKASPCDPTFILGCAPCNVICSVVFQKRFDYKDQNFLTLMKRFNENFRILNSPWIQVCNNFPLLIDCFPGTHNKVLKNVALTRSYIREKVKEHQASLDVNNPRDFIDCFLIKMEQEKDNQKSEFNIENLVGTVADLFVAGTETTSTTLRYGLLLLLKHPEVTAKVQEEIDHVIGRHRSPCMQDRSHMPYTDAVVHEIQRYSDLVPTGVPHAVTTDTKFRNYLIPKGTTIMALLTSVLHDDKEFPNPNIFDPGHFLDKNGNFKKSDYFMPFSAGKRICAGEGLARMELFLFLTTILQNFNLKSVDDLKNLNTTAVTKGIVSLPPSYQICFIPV
Outline: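 Human liver microsomes incubated with isoform-specific probe substrates and the test compound at concentrations up to 20 µM. IC50 derived from inhibition of metabolite formation; mean of two independent experiments, with known specific inhibitors as positive controls.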

[5] = Volume of distribution at steady state in dog at 0.1 mg/kg, iv by LC-MS/MS analysis; assay type: ADME, organism-based, Canis lupus familiaris; settings: in vivo, read-out: Vdss
[6] = Half life in dog at 0.1 mg/kg, iv by LC-MS/MS analysis; assay type: ADME, organism-based, Canis lupus familiaris; settings: in vivo
[7] = Half life in dog at 0.5 mg/kg, po by LC-MS/MS analysis; assay type: ADME, organism-based, Canis lupus familiaris; settings: in vivo
[8] = AUC (infinity) in mouse at 0.5 mg/kg, iv by LC-MS/MS analysis; assay type: ADME, organism-based; parameters: time infinity, route intravenous, dose 0.5 mg/kg; settings: in vivo
[9] = Half life in mouse at 0.5 mg/kg, iv by LC-MS/MS analysis; assay type: ADME, organism-based; settings: in vivo
[10] = Tmax in Sprague-Dawley rat at 2.5 mg/kg, po by LC-MS/MS analysis; assay type: ADME, organism-based; settings: in vivo
[11] = Clearance in Sprague-Dawley rat at 0.5 mg/kg, iv by LC-MS/MS analysis; assay type: ADME, organism-based; settings: in vivo
Outline: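 Rat PK with IV and PO dosing, n=3. The usual doses were 0.5 mg/kg IV and 2.5 mg/kg PO in 20% HP-β-CD. One compound was instead given at 0.1 mg/kg IV and 0.5 mg/kg PO.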

[12] = Clearance in monkey at 0.1 mg/kg, iv by LC-MS/MS analysis; assay type: ADME, organism-based, Macaca mulatta; settings: rhesus monkey, in vivo
[13] = Half life in mouse at 2.5 mg/kg, po by LC-MS/MS analysis; assay type: ADME, organism-based; settings: in vivo
[14] = Oral bioavailability in mouse at 2.5 mg/kg by LC-MS/MS analysis; assay type: ADME, organism-based; settings: in vivo
[15] = Cmax in Sprague-Dawley rat at 250 mg/kg, po administered via gavage after 24 hrs using HPMC formulation by LC-MS/MS analysis; assay type: ADME, organism-based; parameters: route oral, time 24 hrs, dose 250 mg/kg; settings: in vivo
Outline: (§1)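 Single oral gavage dose to male Sprague Dawley rats, 3 per dose level. Vehicles were a standard suspension in 5% HPMC (125, 250, 500 or 1000 mg/kg) or a nanosuspension (API:polymer 4:1), with stock diluted in vehicle on the day of dosing (100, 250 or 500 mg/kg). Blood was sampled at time points from 0.5 to 24 h.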

[16] = Cmax in Sprague-Dawley rat at 1000 mg/kg, po administered via gavage after 24 hrs using HPMC formulation by LC-MS/MS analysis; assay type: ADME, organism-based; parameters: route oral, dose 1000 mg/kg, time 24 hrs; settings: in vivo; outline: as §1
[17] = Tmax in Sprague-Dawley rat at 250 mg/kg, po administered via gavage after 24 hrs using HPMC formulation by LC-MS/MS analysis; assay type: ADME, organism-based; settings: in vivo
Outline: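 Single oral gavage of a 5% HPMC suspension at 125, 250, 500 or 1000 mg/kg to male Sprague Dawley rats, 3 per group. Plasma was sampled at 6 time points from 0.5 to 24 h.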

[18] = AUC (0 to 24 hrs) in Sprague-Dawley rat at 500 mg/kg/day, po administered as nanosuspension measured for 14 days measured post last dose by LC-MS/MS analysis; assay type: ADME, organism-based; parameters: route oral, dose 500 mg/kg/day, time 14 day; settings: in vivo
Outline: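 Repeated daily oral dosing of the nanosuspension to rats for 14 days, up to 500 mg/kg/day.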

[19] = Ratio of Cmax in Sprague-Dawley rat at 100 mg/kg, po administered via gavage after 24 hrs using nanosuspension formulation by LC-MS/MS analysis to EC70 for ex vivo receptor occupancy at GluN2B in po dosed Sprague-Dawley rat assessed as 3-[3H] 1-(azetidin-1-yl)-2-[6-(4-fluoro-3-methyl-phenyl)pyrrolo[3,2-b]pyridin-1-yl]-ethanone labelling; assay type: ADME, organism-based
[20] = Solubility of compound in simulated gastric fluid at pH 1.2 measured after 3 days; assay type: physicochemical; settings: time 3 day
Outline: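 Solubility in aqueous buffer at pH 2 and pH 7, and in simulated gastric and intestinal fluids.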

[21] = Rattus norvegicus, Sprague-Dawley, po, 1 h, time 60 min

Compound: Cn1c(=O)n(CC(=O)N2CCC2)c2cc(-c3ccc(C(F)(F)F)s3)cnc21
- IC50 [1]: > 10 µM
- Cmax [2]: 479 ng/mL
- Occ [3]: 87%
- EC50 ([4]; Rattus norvegicus, Sprague-Dawley): 0.407 µg/mL (≈ 1.03 µM)
- ED50 [4, 21]: 0.86 mg/kg
- ED70 [4, 21]: 1.44 mg/kg
- EC70 ([4]; time 60 min, 1 h): 0.716 µg/mL (≈ 1.81 µM)
- fEC70 ([4]; time 60 min, 1 h): 40 ng/mL
- IC50 (Cytochrome P450 2C8): > 50 µM
- Vd [5]: 0.8 L/kg
- half-life [6]: 0.8 h
- half-life [7]: 0.7 h
- AUC(0-inf) [8]: 0.156 µg·h/mL
- half-life [9]: 0.9 h
- Tmax [10]: 1.3 h
- clearance [11]: 30 mL/min/kg
- clearance [12]: 9 mL/min/kg
- half-life [13]: 2.4 h
- bioavailability [14]: 69%
- Cmax [15]: 5480 ng/mL
- Cmax [16]: 7010 ng/mL
- Tmax [17]: 2.7 h
- AUC at 336 h [18]: 222 µg·h/mL
- Ratio [19]: 13
- solubility at 72 h [20]: 4.4 µM (≈ 1.74 µg/mL)
